≈ marks a conversion by molar mass, not a printed value. Each block holds one molecule with its values, some of them ahead of it. Calls of active or inactive are those of the source. The calls are words filed in the database; no cut-off is given here.
Experiments:
[1] = target: T1, Prostaglandin E2 receptor EP1 subtype (Homo sapiens, UniProt P34995); test: Displacement of [3H]GW875240X from human prostanoid EP1 receptor expressed in CHO-K1 cells after 45 mins by topcount liquid scintillation counting; type: cell-based
T1 sequence (P34995 whole entry): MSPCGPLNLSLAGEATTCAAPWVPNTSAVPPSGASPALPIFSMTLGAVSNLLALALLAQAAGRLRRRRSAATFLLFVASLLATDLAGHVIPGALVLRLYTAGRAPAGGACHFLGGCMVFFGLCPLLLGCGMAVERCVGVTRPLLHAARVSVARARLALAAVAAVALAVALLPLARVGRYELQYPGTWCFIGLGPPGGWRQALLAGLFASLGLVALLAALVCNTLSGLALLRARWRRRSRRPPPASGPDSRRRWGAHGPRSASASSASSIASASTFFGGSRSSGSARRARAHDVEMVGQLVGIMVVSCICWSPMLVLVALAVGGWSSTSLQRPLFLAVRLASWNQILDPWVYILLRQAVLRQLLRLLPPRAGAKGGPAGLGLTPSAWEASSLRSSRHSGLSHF
How it was run: (§1)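 Radioligand binding at the EP1 receptor. Either [3H]-GW875240X or [3H]-PGE2 is the displaced ligand. Values are pIC50, means of at least three experiments.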

[2] = target: T1, Prostaglandin E2 receptor EP1 subtype; test: Displacement of [3H]PGE2 from human prostanoid EP1 receptor expressed in CHO-K1 cells after 30 mins by topcount liquid scintillation counting; type: cell-based; how it was run: as §1
[3] = target: T1, Prostaglandin E2 receptor EP1 subtype; test: Antagonist activity at human recombinant EP1 receptor expressed in CHO-K1 cells assessed as inhibition of PGE2-mediated intracellular calcium mobilization by FLIPR method; type: functional, cell-based
[4] = target: T2, Prostaglandin E2 receptor EP3 subtype (Homo sapiens, UniProt P43115); test: Antagonist activity at human recombinant EP3 receptor expressed in CHO-K1 cells assessed as inhibition of PGE2-mediated intracellular calcium mobilization by FLIPR method; type: functional, cell-based
T2 sequence (P43115 whole entry): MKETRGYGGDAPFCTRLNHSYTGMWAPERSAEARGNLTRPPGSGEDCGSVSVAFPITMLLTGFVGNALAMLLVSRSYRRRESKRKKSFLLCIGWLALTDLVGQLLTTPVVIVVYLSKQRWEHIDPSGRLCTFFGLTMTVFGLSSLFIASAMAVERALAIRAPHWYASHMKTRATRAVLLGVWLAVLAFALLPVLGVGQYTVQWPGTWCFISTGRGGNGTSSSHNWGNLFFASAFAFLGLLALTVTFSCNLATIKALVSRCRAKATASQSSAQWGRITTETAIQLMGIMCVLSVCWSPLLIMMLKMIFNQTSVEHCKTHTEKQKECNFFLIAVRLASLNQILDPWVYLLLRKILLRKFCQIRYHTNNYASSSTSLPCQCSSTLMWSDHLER

[5] = Lipophilicity, log D of compound at pH 7.4 by shake flask method; type: physicochemical; settings: buffer
How it was run: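 Log D is determined by the shake flask method at pH 7.4.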

Rattus norvegicus [6] = test: Analgesic activity in rat assessed as reversal of complete Freund's adjuvant-induced inflammatory pain at 10 mg/kg, po after 1 hr post dose; type: functional
How it was run: (§2)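 Rat CFA inflammatory pain model. Oral dosing in 1% methylcellulose. Hypersensitivity reversal is read by weight bearing, at 1 h post-dose. The 5 mg/kg study was also read at 3 h. Dose-response groups were 3, 10 and 30 mg/kg, or 1, 3 and 10 mg/kg, with ED50 derived. Celecoxib at 10 mg/kg po served as the standard.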

[7] = Drug level in brain of rat complete Freund's adjuvant-induced inflammatory pain model at 10 mg/kg, po after 1 hr; type: ADME, organism-based; design: dose 10 mg/kg, route oral; settings: read-out: Drug uptake
How it was run: (§3)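 Blood and brain samples are taken from CFA rats after oral dosing in 1% methylcellulose. Sampling is at 1 h post-dose, and at 3 h in the 5 mg/kg study. Concentrations are in µM or nM, n = 7 or n = 6 for blood and n = 3 for brain. The brain:blood ratio is calculated from the same rats.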

[8] = Half life in rat at 1 mg/kg, iv; type: ADME, organism-based; design: dose 1 mg/kg, route intravenous; settings: in vivo
Blood = test: Fraction unbound in blood of po dosed rat complete Freund's adjuvant-induced inflammatory pain model; type: ADME, organism-based; settings: in vivo
Brain = test: Fraction unbound in brain of po dosed rat complete Freund's adjuvant-induced inflammatory pain model; type: ADME, organism-based; settings: in vivo
[9] = Blood clearance in rat at 1 mg/kg, iv; type: ADME, organism-based; design: dose 1 mg/kg, route intravenous
[10] = Solubility of the compound in fasted state simulated intestinal fluid after 1 hr; type: physicochemical
How it was run: (§4)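 Solubility is measured after 1 h in water, SGF, FaSSIF and FeSSIF, in µg/mL.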

[11] = Ratio of drug level in brain to blood in rat complete Freund's adjuvant-induced inflammatory pain model at 10 mg/kg, po after 1 hr; type: ADME, organism-based; design: dose 10 mg/kg, route oral; settings: read-out: BBR; how it was run: as §3
[12] = Solubility of the compound in water after 1 hr; type: physicochemical; how it was run: as §4
Rattus norvegicus [13] = test: Analgesic activity in rat chronic joint pain model at 30 mg/kg, po bid; type: functional, organism-based; design: dose 30 mg/kg
How it was run: (§5)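 Rat joint pain model of chronic inflammatory pain. Oral dosing b.i.d. at 1, 3, 10 and 30 mg/kg, or at 0.3, 1, 3 and 10 mg/kg. Reversal of hypersensitivity is scored, with statistical significance testing, and ED50 is calculated.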

[14] = Solubility of the compound in simulated gastric fluid after 1 hr; type: physicochemical; how it was run: as §4
[15] = Volume of distribution at steady state in rat at 1 mg/kg, iv; type: ADME, organism-based; design: dose 1 mg/kg, route intravenous; settings: in vivo, read-out: Vdss
Liver microsomes = test: Intrinsic clearance in human liver microsomes; type: ADME, Microsome
[16] = Drug level in blood of rat complete Freund's adjuvant-induced inflammatory pain model at 10 mg/kg, po after 1 hr; type: ADME, organism-based; design: dose 10 mg/kg, route oral; settings: read-out: Drug uptake; how it was run: as §3
Rattus norvegicus [17] = test: Analgesic activity in po dosed rat chronic joint pain model; type: functional; how it was run: as §5
Rattus norvegicus [18] = test: Analgesic activity in po dosed rat assessed as reversal of complete Freund's adjuvant-induced inflammatory pain after 1 hr post dose; type: functional; how it was run: as §2

Structure (SMILES): Cc1cc(C(N)=O)nn1Cc1cc(Cl)cc2cc(-c3ccccc3)oc12
IC50 [1]: 5.01 nM

Structure (SMILES): Cc1cc(C(=O)O)nn1Cc1cc(Cl)cn2nc(C(C)C)cc12
IC50 [1]: > 1000 nM

Structure (SMILES): Cc1cc(C(=O)O)nn1Cc1cc(Cl)cc2cc(C(C)(C)C)oc12
IC50 [1]: 63.1 nM

Structure (SMILES): Cc1cc(C(=O)NCC(O)C(F)(F)F)nn1Cc1cc(Cl)cc2cc(-c3ccccc3)oc12 (stereo not given)
IC50 [1]: 25.1 nM

Structure (SMILES): CCCc1cc2cc(Cl)cc(Cn3nc(C(=O)O)cc3C)c2o1
IC50 [1]: 25.1 nM

Structure (SMILES): Cc1cc(C(=O)NN2CCOCC2)nn1Cc1cc(Cl)cc2cc(-c3ccccc3)oc12
logD [5]: 3
Activity (Rattus norvegicus [6]): 49%
concentration at 1 h [7]: 3970 nM
half-life [8]: 2.1 h
Fu (Blood): 0.662%
Fu (Brain): 0.17%
clearance [9]: 22 mL/min/kg
solubility at 1 h [10]: 382 µg/mL (≈ 847 µM)
Kp at 1 h [11]: 1.7
IC50 [1]: 10 nM
solubility at 1 h [12]: 171 µg/mL (≈ 379 µM)
Activity (Rattus norvegicus [13]): Active
solubility at 1 h [14]: 227 µg/mL (≈ 503 µM)
Vd [15]: 3.5 L/kg
CL (Liver microsomes): 1.1 mL/min/g
concentration at 1 h [16]: 2340 nM

Structure (SMILES): Cc1cc(C(=O)NC(C)(C)C)nn1Cc1cc(Cl)cc2cc(-c3ccccc3)oc12
logD [5]: 2.9
Activity (Rattus norvegicus [6]): 95%
concentration at 1 h [7]: 112 nM
half-life [8]: 4.2 h
Fu (Blood): 0.028%
Fu (Brain): 0.017%
clearance [9]: 28 mL/min/kg
Kp at 1 h [11]: 0.3
IC50 [1]: 10 nM
ED50 (Rattus norvegicus [17]): 0.6 mg/kg
Vd [15]: 4.3 L/kg
ED50 (Rattus norvegicus [18]): 5 mg/kg
concentration at 1 h [16]: 381 nM

Structure (SMILES): Cc1cc(C(=O)O)nn1Cc1cc(Cl)cn2cc(C(C)C)nc12
IC50 [2]: 501 nM

Structure (SMILES): Cc1cc(C(=O)O)nn1Cc1cc(Cl)cc2cc(-c3ccccc3)oc12
IC50 [1]: 2 nM

Structure (SMILES): Cc1cc(NC(=O)C2CCN(CC(F)(F)F)CC2)nn1Cc1cc(Cl)cc2cc(-c3ccccc3)oc12
IC50 [1]: 25.1 nM

Structure (SMILES): Cc1cc(C(=O)N[C@H]2CC[C@H](O)CC2)nn1Cc1cc(Cl)cc2cc(-c3ccccc3)oc12
IC50 [1]: 7.94 nM

Continued, values first:

IC50 [2]: 5.01 nM
Ki [3]: 0.398 nM
Ki [4]: 1000 nM
Structure (SMILES): Cc1cc(C(=O)O)nn1Cc1cc(Cl)cc2cc(C(C)C)oc12

IC50 [2]: 63.1 nM
Structure (SMILES): Cc1cc(C(=O)NC2CCOCC2)nn1Cc1cc(Cl)cc2cc(C(C)C)oc12

IC50 [2]: 50.1 nM
Structure (SMILES): Cc1cc(-c2nc3ccccc3[nH]2)nn1Cc1cc(Cl)cc2cc(C(C)C)oc12

IC50 [1]: 10 nM
Structure (SMILES): Cc1cc(C(=O)NC(C)C)nn1Cc1cc(Cl)cc2cc(-c3ccccc3)oc12

IC50 [2]: 63.1 nM
Structure (SMILES): CNCc1ccc(NC(=O)c2cc(C)n(Cc3cc(Cl)cc4cc(C(C)C)oc34)n2)cc1

Source: ChEMBL document CHEMBL1914431, “Discovery of a novel series of nonacidic benzofuran EP1 receptor antagonists” (Bioorg Med Chem Lett, 2011)
